For orientation: Cmax means the maximum level reached in the sampled fluid or tissue. In general, AUC(0-inf) refers to the area under the concentration-time curve extrapolated to infinity. The IC50 is the concentration at which inhibition is half-maximal. One may read the bioavailability as dose-corrected exposure relative to a reference, in per cent.

Active and inactive are the calls of the source. The rule behind the calls is not given here.

The text below walks through data of ChEMBL document CHEMBL4364291, “Benzylideneacetone Derivatives Inhibit Osteoclastogenesis and Activate Osteoblastogenesis Independently Based on Specific Structure-Activity Relationship” (J Med Chem, 2019).

The nature of data set [1]: Terminal half-life in ICR mouse at 2 mg/kg, iv measured up to 8 hrs by LC-MS/HPLC analysis. The data set is classed as ADME, organism-based. The conditions noted are these: in vivo, read-out: beta t1/2 (converted). An outline of the steps: (§1)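 Six-week-old male ICR mice (n = 3) were kept at 25 ± 2 °C on a 12 h light/dark cycle and dosed iv or po. Total plasma concentration (bound plus unbound) was plotted against time. Terminal T1/2 came from the elimination phase: a two-compartment fit for po dosing and a single-compartment fit for iv dosing.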

Data set [2] in a line: Terminal half-life in ICR mouse at 10 mg/kg, po administered via gavage measured up to 8 hrs by LC-MS/HPLC analysis. The data set is classed as ADME, organism-based. The settings on record: in vivo, read-out: beta t1/2 (converted). An outline of the steps: as §1
The nature of data set [3]: Terminal half-life in ICR mouse at 50 mg/kg, po administered via gavage measured up to 8 hrs by LC-MS/HPLC analysis. The data set is classed as ADME, organism-based. The conditions noted are these: in vivo, read-out: beta t1/2 (converted). An outline of the steps: as §1
A short description of data set [4]: Cmax in ICR mouse at 10 mg/kg, po administered via gavage measured up to 8 hrs by LC-MS/HPLC analysis. The data set is classed as ADME, organism-based. On the set-up: dose 10 mg/kg, route oral. The conditions noted are these: in vivo. In short, it runs like this:
(§2)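 Six-week-old male ICR mice, housed at 25 ± 2 °C, 60 ± 10% humidity, 12 h light/dark. Dosing was iv at 2 mg/kg or po at 10 and 50 mg/kg. Plasma concentrations were total, bound plus unbound. AUC∞ is from time zero to infinity. F = (AUCpo/AUCiv) × 100. Cmax and AUC∞ are mean ± SD of three mice.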

Data set [5] is described as follows: Cmax in ICR mouse at 50 mg/kg, po administered via gavage measured up to 8 hrs by LC-MS/HPLC analysis. The data set is classed as ADME, organism-based. On the set-up: dose 50 mg/kg, route oral. The conditions noted are these: in vivo. In short, it runs like this: as §2
The nature of data set [6]: AUC (0 to infinity) in ICR mouse at 2 mg/kg, iv measured up to 8 hrs by LC-MS/HPLC analysis. The settings on record: in vivo. The data set is classed as ADME, organism-based. Details: dose 2 mg/kg, time infinity, route intravenous. An outline of the steps: as §2
The nature of data set [7]: AUC (0 to infinity) in ICR mouse at 10 mg/kg, po administered via gavage measured up to 8 hrs by LC-MS/HPLC analysis. The data set is classed as ADME, organism-based. Details: dose 10 mg/kg, route oral, time infinity. The settings on record: in vivo. An outline of the steps:
as §2

Data set [8] in a line: Inhibition of M-CSF/RANKL-induced osteoclast differentiation in C57BL/6 mouse bone marrow macrophage assessed as reduction in multinucleated TRAP+ cells incubated for 6 days with fresh media replacement on day 3 and measured on day 6 by TRAP staining-based microscopic analysis. The data set is classed as functional, cell-based. The conditions noted are these: C57BL/6, BMDM. In short, it runs like this: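 BMM came from femur and tibia marrow of 5–8-week-old male C57BL/6 mice and were purified over lymphocyte separation medium. Cells, 1 × 10^5 per well, were grown in α-MEM/10% FBS with M-CSF (60 ng/mL) and RANKL (150 ng/mL) for 6 d, medium changed day 3. Compound range was 0.01−100 μM. TRAP+ multinucleated cells were counted on day 6.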

Data set [9] in a line: AUC (0 to infinity) in ICR mouse at 50 mg/kg, po administered via gavage measured up to 8 hrs by LC-MS/HPLC analysis. The data set is classed as ADME, organism-based. On the set-up: dose 50 mg/kg, time infinity, route oral. The conditions noted are these: in vivo. In short, it runs like this: as §2
Data set [10] deals with MC3T3-E1. Kind of data set: Osteo-blastogenic activity in mouse MC3T3-E1 cells assessed as stimulation of ALP activity at 10 uM supplemented with fresh medium every 3 to 4 days and measured after 14 days relative to control. The data set is classed as functional. An outline of the steps:
(§3)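 MC3T3-E1 subclone 4 osteoblastic cells were grown in α-MEM at 37 °C under 5% CO2 with compound present during differentiation. ALP activity was read 14 d after induction and expressed as % of untreated cells. Values are mean ± SD of three independent experiments.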

For data set [11], the system named is MC3T3-E1. Kind of data set: Osteo-blastogenic activity in mouse MC3T3-E1 cells assessed as stimulation of ALP activity at 50 uM supplemented with fresh medium every 3 to 4 days and measured after 14 days relative to control. The data set is classed as functional. An outline of the steps: as §3
A short description of data set [12]: Oral bioavailability in ICR mouse at 10 mg/kg administered via gavage measured up to 8 hrs by LC-MS/HPLC analysis. The data set is classed as ADME, organism-based. The settings on record: in vivo. In short, it runs like this: as §2
The nature of data set [13]: Oral bioavailability in ICR mouse at 50 mg/kg administered via gavage measured up to 8 hrs by LC-MS/HPLC analysis. The data set is classed as ADME, organism-based. The settings on record: in vivo. An outline of the steps:
as §2

For data set [14], the system named is Mus musculus. Kind of data set: Antiosteoporotic activity in ddY mouse model of OVX-induced osteoporosis assessed as increase in femur bone mineral density at 10 mg/kg, po administered once daily via gavage for 4 weeks by microcomputed tomographic analysis. The data set is classed as functional, organism-based. An outline of the steps:
(§4)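 Female ddY mice were ovariectomized. Oral gavage began 1 week after surgery and ran once daily for 28 d. Vehicle was 300 μL PBS containing 0.5% (v/v) DMSO, also given to sham and OVX controls. Mice were then euthanized and femur and tibia fixed for CT imaging. Values are mean ± SD of four mice.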

Data set [15] deals with Mus musculus. The data set is described as follows: Antiosteoporotic activity in ddY mouse model of OVX-induced osteoporosis assessed as increase in ratio of bone volume/trabecular volume in femur bone at 10 mg/kg, po administered once daily via gavage for 4 weeks by microcomputed tomographic analysis. The data set is classed as functional, organism-based. In short, it runs like this:
as §4

Data set [16] concerns Mus musculus. Kind of data set: Antiosteoporotic activity in ddY mouse model of OVX-induced osteoporosis assessed as increase in cross-sectional thickness in femur bone at 10 mg/kg, po administered once daily via gavage for 4 weeks by microcomputed tomographic analysis. The data set is classed as functional, organism-based. An outline of the steps:
as §4

The subject of data set [17] is Mus musculus. Kind of data set: Antiosteoporotic activity in ddY mouse model of OVX-induced osteoporosis assessed as increase in trabecular number in femur bone at 10 mg/kg, po administered once daily via gavage for 4 weeks by microcomputed tomographic analysis. The data set is classed as functional, organism-based. An outline of the steps:
as §4

Data set [18] has as its system Mus musculus. Kind of data set: Antiosteoporotic activity in ddY mouse model of OVX-induced osteoporosis assessed as increase in trabecular thickness in femur bone at 10 mg/kg, po administered once daily via gavage for 4 weeks by microcomputed tomographic analysis. The data set is classed as functional, organism-based. An outline of the steps:
as §4

For data set [19], the system named is Mus musculus. The data set is described as follows: Antiosteoporotic activity in ddY mouse model of OVX-induced osteoporosis assessed as reduction in trabecular separation in femur bone at 10 mg/kg, po administered once daily via gavage for 4 weeks by microcomputed tomographic analysis. The data set is classed as functional, organism-based. In short, it runs like this:
as §4

The test system of data set [20] is Mus musculus. The data set is described as follows: Antiosteoporotic activity in ddY mouse model of OVX-induced osteoporosis assessed as increase in new bone volume in femur bone at 10 mg/kg, po administered once daily via gavage for 4 weeks by microcomputed tomographic analysis. The data set is classed as functional, organism-based. In short, it runs like this:
as §4

The nature of data set [21]: Cytotoxicity against mouse RAW264.7 cells after 24 hrs by MTT assay. The data set is classed as cell-based. The conditions noted are these: read-out: LD50. An outline of the steps: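 RAW264.7 macrophages (preosteoclast line) were kept in DMEM at 37 °C under 5% CO2 and tested without RANKL. MTT read-out of growth and survival, expressed as LD50.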
(Formazan colour is commonly taken as a measure of viable cells.)

A short description of data set [22]: Toxicity in ddY mouse model of OVX-induced osteoporosis assessed as increase in body weight at 10 mg/kg, po administered once daily via gavage for 4 weeks measured 5 weeks post OVX-challenge. The settings on record: in vivo, 840 h. The data set is classed as organism-based. In short, it runs like this: (§5)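 Dosing of ddY mice began one week after ovariectomy: compound in 300 μL of 0.5% (v/v) DMSO-containing PBS by gavage once daily for 28 d. OVX and sham controls received vehicle. Body weight was compared with sham control 5 weeks after OVX.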

Data set [23] can be described thus: Toxicity in ddY mouse model of OVX-induced osteoporosis assessed as increase in body weight at 1 mg/kg, po administered once daily via gavage for 4 weeks measured 5 weeks post OVX-challenge. The conditions noted are these: in vivo, 840 h. The data set is classed as organism-based. An outline of the steps: as §5
The nature of data set [24]: Inhibition of M-CSF/RANKL-induced osteoclast differentiation in C57BL/6 mouse bone marrow macrophage assessed as reduction in bone resorption at 7.8 uM treated for 3 days starting from 6 days post M-CSF/RANKL-stimulation by europium-conjugated collagen based time-resolved fluorescence assay relative to control. The data set is classed as functional, BMDM. Details: scale not given: the % may be the effect or the level left. In short, it runs like this:
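Mature multinucleated osteoclasts differentiated from C57BL/6 BMM were exposed to compound for 3 d in a bone resorption assay. Resorption was compared with untreated mature osteoclasts.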

Consider `COc1ccc(/C=C/C(C)=O)cc1O`, for which the half-life in data set [1] is 1 h; in data set [2], 1.2 h; in [3] it was 2.2 h. The Cmax in [4] stood at 160 nM; in data set [5] it was 880 nM. For the same compound, the AUC(0-inf) in data set [6] stood at 0.1 µM·h; in [7], 0.14 µM·h; in [9], 0.72 µM·h. Moreover, the IC50 in data set [8] is 0.11 µM. For the same compound, the Activity in the data set on MC3T3-E1 [10] was 100%; in the data set with MC3T3-E1 [11] it was 180%; in data set [22] it was “Toxic”; in data set [23], “Toxic”. Also, the bioavailability in data set [12] came to 26%; in data set [13], 29%. Moreover, the outcome in the data set on Mus musculus [14], with Mus musculus [15], in the data set with Mus musculus [16], with Mus musculus [17], in the data set on Mus musculus [18] and with Mus musculus [19] was Active. For the same compound, the outcome in the data set on Mus musculus [20] was Active. The CC50 at 24 h in [21] was over 5000 µM.
As for `CC(=O)/C=C/c1ccc(O)c(O)c1`, the half-life in data set [1] is 0.4 h; in data set [2], 2.1 h; in data set [3], 3.1 h. Moreover, the results for the peak concentration (Cmax) in data set [4] and in data set [5] were 200 nM and 1100 nM, respectively. For the same compound, the total exposure AUC(0-inf) in [6] worked out at 0.039 µM·h; in data set [7], 0.14 µM·h; in data set [9], 0.66 µM·h. Besides, the IC50 in data set [8] stood at 7.8 µM. Besides, the Activity entry is listed as “<=59%” in [24], 120% with MC3T3-E1 [10], 280% in the data set on MC3T3-E1 [11] and “Toxic” in [22]. For the same compound, the bioavailability in data set [12] was found to be 66%; in [13], 76%. The result in the data set on Mus musculus [14], in the data set with Mus musculus [15], in the data set with Mus musculus [16], in the data set with Mus musculus [17], in the data set with Mus musculus [18] and in the data set on Mus musculus [19] was Active. For the same compound, in the data set with Mus musculus [20], the outcome was Active. Also, the CC50 at 24 h in [21] came out at 500 µM.
